KCNQ1 inh: human KCNQ1 channel inhibition | P51787 | CHO-K1 KCNQ1, FluxOR thallium flux fluorescence; active compounds read high | B-score at 10 µM | hit rate 1.3% among 310,000 | AID 2642;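 active = compounds whose thallium flux B-score, printed positive for inhibition, exceeds three library SD while starting fluorescence stays within three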;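 note: channel opened by potassium depolarization with thallium stimulus after 20 min compound exposure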
KCNK9 block: blocks the human KCNK9 two-pore domain potassium channel | Q9NPC2 | HEK293 KCNK9, FluxOR thallium flux fluorescence; active compounds read low | B-score at 10 µM | hit rate 1.2% among 310,000;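 active = ratio B-score over 3 SD below the library mean, with starting fluorescence within 5 SD of its mean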;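 note: negative B-score means less thallium flux so channel inhibition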
KCNK3 block: human KCNK3 channel inhibition, primary screen; CHO-KCNK3 thallium flux, FluxOR fluorescence; active compounds read low; B-score at 10 µM; hit rate 0.84% among 340,000;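 active = B-score under library mean minus 4 SD, starting fluorescence ratio at most library mean plus 5 SD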;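 note: more negative B-score means stronger inhibition of thallium flux through KCNK3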
KCNQ1 act: human KCNQ1 channel potentiation or activation. AID 2648. CHO-K1 KCNQ1, thallium flux FluxOR fluorescence; active compounds read high. B-score at 10 µM. P51787. hit rate 0.35% among 310,000;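 active = fluorescence ratio B-score, a plate-corrected score, at least three library SD, with initial intensity B-score within 5 SD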
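assay system = CHO-K1 cells stably expressing KCNQ1 | medium = assay buffer, equal DMSO in all wells | timing = 37 °C overnight plating, 90-min dark dye load, 20-min compound pretreatment | measured by = kinetic FluxOR thallium fluorescence, 10-s 1-Hz baseline, 110-s post-stimulus read | measure = fluorescence change relative to baseline, converted to B score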
hERG rescue: compounds protecting human hERG from proarrhythmic drug block; Q12809; activation (rescue from dofetilide block), less the hit threshold, % at 10 µM; hit rate 0.51% among 310,000; CHO-hERG, FluxOR thallium flux, dofetilide IC70 present;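 active = activation above the mean of controls blocked by dofetilide plus 5 SD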;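 note: thallium influx through hERG after potassium depolarization seen as dye fluorescence rise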
KCNK3 confirm: human KCNK3 channel inhibition, confirmation assay | shares compounds with KCNK3 block | AID 651638 | CHO-KCNK3 thallium flux, FluxOR fluorescence; 0% buffer, 100% carvedilol maximal block | ratio percent of control, % at 10 µM | hit rate 99% among 2,400;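 active = ratio percent of control, averaged over triplicates, above buffer control mean plus 5 SD, cut at about 64% in these data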;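 note: ratio is the fluorescence rise from min to max over baseline after thallium stimulus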
KCNK3 noninduced: counter-screen for KCNK3 inhibitors: effect in non-induced cells; shares compounds with KCNK3 block; thallium flux ratio (lower = more inhibition) at 10 µM; AID 651747; non-induced KCNK3 parental cells, FluxOR thallium flux; active compounds read low; hit rate 40% among 2,400;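 active = thallium flux ratio, averaged over three wells, more than 5 SD below the buffer control mean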;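 note: host cells are CHO cells without KCNK3 induction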
Numbers stand for hits; . = inactive; / = not tested or not shown. The list is not random: actives were taken first. Their share in the collection is about 3.1%.

SMILES	KCNQ1 inh	KCNK9 block	KCNK3 block	KCNQ1 act	hERG rescue	KCNK3 confirm	KCNK3 noninduced
CC(C)CC(=O)Nc1cccc(-c2nc3ccccc3[nH]2)c1	.	.	-10.7	.	.	124.0	0.119
Cc1ccc(NC(=O)c2cc(-c3ccccc3)nn2-c2ccccc2)c(Br)c1	.	.	.	.	.	/	/
Cc1ccc(Nc2nc(N)c3ccccc3n2)cc1C	.	.	.	.	.	/	/
Cc1cc(C)n2cc(CSCc3ccco3)nc2n1	.	.	-17	.	.	78	.
CC(C)n1ncc2c(C(=O)Nc3cccc(C#N)c3)cc(C3CC3)nc21	/	/	-11.7	/	/	117.7	0.132
O=[N+]([O-])c1cnc(Sc2ccncn2)s1	.	.	.	.	.	/	/
CCOCCc1c(O)nc(SCCOc2ccc(C)c(C)c2)[nH]c1=O	.	.	.	.	.	/	/
COC(=O)Cc1c[nH]c2cccc(OCC(O)CN(Cc3ccccc3)C(C)C)c12 (centres undefined)	.	-7.9	-8.9	.	.	100	.
CCOC(=O)c1c(C)[nH]c(C(C)=O)c1C	.	.	.	.	.	/	/
O=C(CNS(=O)(=O)c1c(F)cccc1F)NC1CCCc2ccccc21 (centres undefined)	/	/	.	/	/	/	/
COc1ccc(CCn2c(=N)c(C(=O)NC3CCCC3)cc3c(=O)n4cccc(C)c4nc32)cc1	13	.	-13	.	.	114	.
CC(C)OC(=O)c1ccc(NC(=O)c2ccco2)cc1	.	.	-9.8	.	.	91.0	.
O=C(Nc1cccc(S(=O)(=O)c2cccc(NC(=O)c3ccco3)c2)c1)c1ccco1	.	.	-9.4	.	.	136.3	0.143
CC1(C)OCC(COC(=O)Nc2cccnc2)([N+](=O)[O-])CO1	.	.	.	.	.	/	/
CCn1nnnc1SCC(=O)Nc1sc(C)c(C)c1C#N	.	.	.	.	.	/	/
COc1ccccc1NS(=O)(=O)c1cccc(NC(=O)c2sc3ccccc3c2Cl)c1	.	.	-9.1	.	.	96	.
CNc1nc(-c2ccccc2)nnc1C(F)(F)F	.	.	.	.	.	/	/
CCOC(=O)Cc1nn(Cc2ccccc2)c(=O)c2ccccc12	.	.	-9.9	.	.	109	0.15
CC(=O)N1CCN(S(=O)(=O)c2cccc(C(=O)N(C)Cc3ccc(C)o3)c2)CC1	/	/	.	/	/	/	/
CC1(C)Cc2cccc(C(=O)Nc3ccncc3)c2O1	.	.	.	.	.	/	/
CN(C)c1nnnn1-c1cccc(Oc2ncc(C(F)(F)F)cc2Cl)c1	.	.	.	.	.	/	/
COC(=O)COc1ccc(Cl)cc1C1Nc2ccccc2C(=O)N1c1ccc(OC)cc1 (centres undefined)	.	-8	.	.	.	122	0.16
CCCN1C(=O)/C(=C/c2cc(C)n(C)c2C)SC1=Nc1ccc(OC)cc1	.	.	-11	.	.	101	0.15
COc1ccc(CN(C(=O)c2ccco2)c2ccccc2)cc1	.	.	.	.	.	/	/
O=C(C1CC(c2ccccc2O)=NO1)N1CCc2ccccc2C1 (centres undefined)	.	.	-9	.	.	99.3	.
SMILES	KCNQ1 inh	KCNK9 block	KCNK3 block	KCNQ1 act	hERG rescue	KCNK3 confirm	KCNK3 noninduced
COc1ccc(CCNC(=O)c2ccc3c(c2)N(Cc2ccc(F)cc2)CCS3)c(OC)c1	.	.	.	.	.	/	/
Cc1cc(NCc2ccccc2)nc(-c2ccccc2O)n1	.	.	-10.5	.	.	132.7	0.133
Cc1cc(C)cc(OCC(=O)Nc2ccccc2N2CCCCC2)c1	.	.	-10	.	.	94	.
COc1cccc(CNC(=O)CCCc2nnc3n(C)c(=O)c4sccc4n23)c1	.	.	.	.	.	/	/
COc1cccc(OCc2nc(-c3cccc([N+](=O)[O-])c3)no2)c1	.	.	-10	.	.	99	.
CCOc1ccc(Br)cc1S(=O)(=O)N1CCSC1	.	.	-9.03	.	.	88.0	.

Source: PubChem (Johns Hopkins Ion Channel Center)
